Compound activity as filed in PubChem.
Yeast lifespan up – compounds extending yeast replicative lifespan, primary screen, S. cerevisiae, OD615; AID 775, 2007; actives 0.68% (n = 130,000); inhibition of the nicotinamide effect, % at 10 µM; S. cerevisiae growth with nicotinamide; deaD strain in restrictive glucose medium;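 active = inhibition above a set limit, placed 3 SD over the median of all compounds, cut at about 26% in these data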
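assay system = DeaD-strain S. cerevisiae | measured by = absorbance at 615 nm | probe or stimulus = nicotinamide 1.5 mM | buffer or medium = CSMM-D glucose medium, restrictive | times = 48 h at 30 °C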
BB579 growth dn – growth inhibitors of yeast BB579 in restrictive medium, primary screen, yeast lifespan-shortening project, S. cerevisiae | OD615, 48 h | inhibition, % at 10 µM | actives 0.51% (n = 140,000) | AID 804, 2007;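 active = inhibition above a set limit, 3 SD over the mean compound inhibition, cut at about 44% in these data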
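System: Saccharomyces cerevisiae DeaD strain BB579, replicative lifespan model yeast | Buffer or medium: Restrictive glucose-based CSMM-D medium | Times: 4 h preincubation and 48 h exposure at 30 °C | Detection: OD615 turbidity measurement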
HMGR II inh – inhibitors of E. faecalis class II HMGR, primary screen, biochemical, Enterococcus faecalis; actives 0.41% (n = 190,000); HMG-CoA reductase (Enterococcus faecalis, mvaE); inhibition, % at 10 µM; purified E. faecalis HMGR, NADPH absorbance 340 nm kinetic;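 active = inhibition above a set limit, the median over all tested compounds plus 3 SD, cut at about 9.5% in these data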;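 also: enzyme runs in reverse so mevalonate oxidation gives rising NADPH absorbance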
RAM inhibit – inhibitors of the yeast RAM network, primary screen, dse1pr::URA3 reporter, 5-FOA selection. S. cerevisiae dse1pr::URA3 reporter, 5-FOA growth OD615, 2 d; analog-sensitive cbk1-as2 kinase mutant strain. inhibition, % at 50 µM. actives 1.8% (n = 190,000);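 active = inhibition above a set limit, 3 SD over mean compound inhibition, cut at about 8.4% in these data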;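 also: inhibition rescues growth on 5-FOA so higher OD means more RAM inhibition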
Insulin prom inh – inhibitors of insulin promoter-driven GFP, primary screen, imaging, TRM-6 cells, eGFP reporter, cell count; actives 0.9% (n = 130,000); reporter expression induced with tamoxifen; inhibition, % at 2 µM;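 active = inhibition above the mean plus 3 SD, with well images judged a real hit on visual review, cut at about 60% in these data, passing the limit was not always enough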
Hits are given with their value; - = inactive; . = no result given. Only some compounds are listed: those with a hit (about 3.7% of all), similar ones and a draw of the others.

SMILES	Yeast lifespan up	BB579 growth dn	HMGR II inh	RAM inhibit	Insulin prom inh
O=C(CSc1nnc(SCc2ccccc2)s1)N/N=C/C=C\c1ccco1	-	-	-	11.1	-
CCOC(=O)c1c(C)oc2c1c(C=NCC1CCCO1)c(O)c1ccccc12 (stereo not given)	29	-	-	-	-
Clc1ccc2[nH]c3c(NCCCN4CCOCC4)ncnc3c2c1	-	-	-	-	.
O=C(O)c1cccc(-n2cccc2/C=C2/NC(=O)N(c3ccc(Cl)cc3)C2=O)c1	.	.	10	-	-
Cc1cccc(OCCC(=O)NCC(=O)Nc2cccc(C)c2C)c1	-	-	-	-	-
O=C(/C=C/c1ccco1)Nc1ccc(-c2nc3ccccc3[nH]2)cc1	-	-	-	-	-
COc1ccc(C(=O)N/N=C/c2sc3ccccc3c2O)cc1	-	85	-	-	-
N#Cc1ccccc1Sc1ccccc1C(=O)OCc1nnc(-c2ccccc2)o1	-	-	-	10	-
Cc1ccc(C(CC(=O)O)Nc2nc(N3CCOCC3)nc(N3CCOCC3)n2)cc1 (stereo not given)	-	-	-	-	-
CN(C(=O)COC(=O)c1ccc2c(=O)n3c(nc2c1)CCC3)c1ccccc1	-	-	-	-	-
O=C(CN1C(=O)/C(=C/c2cccc(Br)c2)SC1=S)N1CCCC1	-	-	-	-	-
CCOc1ccc(-c2nc3ccccc3c(=O)o2)cc1	.	.	12	-	.
CC(C)NC(=O)C1CCN(C2CCN(C(=O)c3scc4c3CCCC4)CC2)CC1	.	.	-	-	.
Cc1cccnc1NC(=S)Nc1ccc(Br)cc1Cl	.	.	-	8.5	.
CC(C)CC(=O)Nc1cc([N+](=O)[O-])ccc1Cl	-	-	-	-	.
COc1cc(OC)c(/C=N/n2c(C)nnc2C)c(OC)c1	-	-	-	-	-
Cc1ccc(S(=O)(=O)N(CC(=O)Nc2ccccc2C(=O)O)c2ccccc2)cc1	.	.	-	8.7	.
Cc1cccc(N=C2Sc3nc4c(C)c(C)ccc4cc3CN2CCN2CCOCC2)c1	-	99	-	-	.
COc1ccc(Cl)cc1C(=O)N(Cc1nc(-c2cccc(C)c2)no1)C(C)C	-	-	-	-	.
CCOC(=O)c1ccc(NC(=O)c2cc3ccccc3o2)cc1	-	-	-	-	63.0
COC(=O)CN=Cc1c(O)n(-c2ccc(Cl)cn2)c(=O)c2ccccc12	.	.	-	-	.
Cc1cc(C)c(C#N)c(SCC2COc3ccccc3O2)n1 (stereo not given)	-	-	-	8.5	-
COc1cccc(NC(=O)c2ccc(NC(=O)C3CC(=O)OC34CCCCC4)cc2)c1 (stereo not given)	.	.	-	-	.
CCS(=O)(=O)c1nc2ccccc2n1Cc1ccccn1	.	.	-	-	-
NC(=S)NNC(=O)c1cccc(Br)c1	.	.	17	-	-
SMILES	Yeast lifespan up	BB579 growth dn	HMGR II inh	RAM inhibit	Insulin prom inh
COc1cccc(-c2nn(C)c3sc(C(=O)NCc4ccc(C)o4)cc23)c1	-	-	-	11	62
C/C(N)=C(/C#N)C(=O)CSc1nc2ccccc2c(=O)n1CCCO	-	-	-	-	-
CC(=O)N(CC(C)(C)CC=C(C)C)c1ccccc1	.	-	-	-	65
O=C(Nc1nc(-c2ccccn2)cs1)c1ncc(Cl)c(Cl)c1Cl	-	59	-	-	-
CCN(CC)CCNc1ncnc2c1[nH]c1ccc(OC)cc12	-	-	-	-	.
Cc1ccc(/C=N/NC(=O)NC2CCCCC2)o1	.	.	-	-	-
Cc1ccc(C(=O)Nc2nc(=O)[nH]s2)cc1	.	.	-	-	-
O=C(/C(=C/O)N=Nc1ccc(Cl)cc1)c1ccncc1	77	-	-	-	-
CC1=NOC(=O)/C1=C\c1ccc(-c2ccccc2Br)o1	.	.	-	-	-
O=C1NC(=O)/C(=C\c2ccc(O)cc2O)S1	.	.	-	-	-
C=CCN1C(=O)/C(=C\C=C2\N(C)c3ccccc3C2(C)C)SC1=S	-	-	-	-	-
COc1ccc(C)cc1NC(=O)CSc1nnc(-c2ccccn2)n1Cc1ccco1	-	-	-	-	-
O=C(CSc1nnc(Cc2cccs2)n1Cc1ccco1)Nc1cccc(Cl)c1	-	-	-	-	-
Cc1cccc(-c2noc(CN(C(=O)/C=C/c3ccccc3Cl)C(C)C)n2)c1	-	-	-	11	-
